The compounds below were run on OVCAR-8 (assay: Cytotoxicity against human OVCAR8 cells assessed as growth inhibition at 5 ug/ml by MTT assay). Conditions: read-out: GI.
Type: functional
Outline: (§1)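 Single-concentration MTT screen at 5 µg/mL across SF-295 (glioblastoma), OVCAR-8 (ovary) and HCT-116 (colon) cells. Read-out is percent growth inhibition, reported with sd.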

In order of falling inhibition of growth at 5 µg/mL:
1. Clc1cccc(/C=N/Nc2cnc3ccccc3n2)c1Cl  100%
2. O=[N+]([O-])c1ccc(O)c(/C=N/Nc2cnc3ccccc3n2)c1  95.6%
3. COc1ccc(/C=N/Nc2cnc3ccccc3n2)c(O)c1  80.9%
4. Clc1cccc(Cl)c1/C=N/Nc1cnc2ccccc2n1  53.5%
5. CCOc1ccc(/C=N/Nc2cnc3ccccc3n2)cc1  50.3%
6. Clc1ccc(/C=N/Nc2cnc3ccccc3n2)cc1  41.7%
7. CCOc1cccc(/C=N/Nc2cnc3ccccc3n2)c1  41.2%
8. COc1cc(/C=N/Nc2cnc3ccccc3n2)cc(OC)c1OC  38.8%
9. C(=N\Nc1cnc2ccccc2n1)/c1ccccc1  34.5%
10. Cc1ccc(/C=N/Nc2cnc3ccccc3n2)c(O)c1  31.5%
11. Oc1ccc(/C=N/Nc2cnc3ccccc3n2)cc1Cl  28.8%
12. Cc1ccc(O)c(/C=N/Nc2cnc3ccccc3n2)c1  25.4%
13. COc1cccc(OC)c1/C=N/Nc1cnc2ccccc2n1  25.1%
14. COc1ccc(OC)c(/C=N/Nc2cnc3ccccc3n2)c1  18.5%
15. COc1ccc(/C=N/Nc2cnc3ccccc3n2)cc1OC  17.6%
16. COc1ccc(/C=N/Nc2cnc3ccccc3n2)c(Cl)c1O  13.8%
17. Clc1ccccc1/C=N/Nc1cnc2ccccc2n1  9.09%
18. O=[N+]([O-])c1cc(/C=N/Nc2cnc3ccccc3n2)ccc1Cl  9%
19. Fc1cccc(/C=N/Nc2cnc3ccccc3n2)c1  5.59%
20. Clc1ccc(/C=N/Nc2cnc3ccccc3n2)c(Cl)c1  4.9%
21. Fc1ccccc1/C=N/Nc1cnc2ccccc2n1  0%
22. Clc1cccc(/C=N/Nc2cnc3ccccc3n2)c1  0%
23. Clc1ccc(/C=N/Nc2cnc3ccccc3n2)cc1Cl  0%

The compounds below were run on OVCAR-8 (assay: Cytotoxicity against human OVCAR8 cells assessed as growth inhibition by MTT assay). Conditions: not given.
Type: functional, cell-based
Outline: (§2)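 Dose-response on HCT-116, OVCAR-8, HL-60 (leukemia) and SF-295 cells, with doxorubicin as positive control. IC50 is taken as the concentration inducing 50% inhibition of cell growth. Data come from three independent experiments, each run in triplicate.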

In order of falling IC50:
1. COc1ccc(/C=N/Nc2cnc3ccccc3n2)c(O)c1  7.55 µM
2. Clc1cccc(/C=N/Nc2cnc3ccccc3n2)c1Cl  6.19 µM
3. O=[N+]([O-])c1ccc(O)c(/C=N/Nc2cnc3ccccc3n2)c1  2.84 µM
4. COc1cccc2c1C(=O)c1c(O)c3c(c(O)c1C2=O)C[C@@](O)(C(=O)CO)C[C@@H]3O[C@H]1C[C@H](N)[C@H](O)[C@H](C)O1 [DOXORUBICIN]  0.488 µM

These compounds were tested on HCT-116 (assay: Cytotoxicity against human HCT116 cells assessed as growth inhibition by MTT assay). Conditions: not given.
Type: functional, cell-based
Outline: as §2

In order of falling IC50:
1. COc1ccc(/C=N/Nc2cnc3ccccc3n2)c(O)c1  14.2 µM
2. Clc1cccc(/C=N/Nc2cnc3ccccc3n2)c1Cl  7.01 µM
3. O=[N+]([O-])c1ccc(O)c(/C=N/Nc2cnc3ccccc3n2)c1  4.32 µM
4. COc1cccc2c1C(=O)c1c(O)c3c(c(O)c1C2=O)C[C@@](O)(C(=O)CO)C[C@@H]3O[C@H]1C[C@H](N)[C@H](O)[C@H](C)O1 [DOXORUBICIN]  0.23 µM

Each compound was assayed on HCT-116 (assay: Cytotoxicity against human HCT116 cells assessed as growth inhibition at 5 ug/ml by MTT assay). Conditions: read-out: GI.
Type: functional
Outline: as §1

In order of falling inhibition of growth at 5 µg/mL:
1. Clc1cccc(/C=N/Nc2cnc3ccccc3n2)c1Cl  97.5%
2. O=[N+]([O-])c1ccc(O)c(/C=N/Nc2cnc3ccccc3n2)c1  92.1%
3. COc1ccc(/C=N/Nc2cnc3ccccc3n2)c(O)c1  83.1%
4. Clc1cccc(Cl)c1/C=N/Nc1cnc2ccccc2n1  71.2%
5. COc1ccc(/C=N/Nc2cnc3ccccc3n2)c(Cl)c1O  24.5%
6. COc1ccc(/C=N/Nc2cnc3ccccc3n2)cc1OC  22.3%
7. COc1cc(/C=N/Nc2cnc3ccccc3n2)cc(OC)c1OC  20.7%
8. O=[N+]([O-])c1cc(/C=N/Nc2cnc3ccccc3n2)ccc1Cl  20.6%
9. COc1cccc(OC)c1/C=N/Nc1cnc2ccccc2n1  19.4%
10. C(=N\Nc1cnc2ccccc2n1)/c1ccccc1  18.4%
11. CCOc1ccc(/C=N/Nc2cnc3ccccc3n2)cc1  17.6%
12. Cc1ccc(/C=N/Nc2cnc3ccccc3n2)c(O)c1  17.4%
13. Clc1ccc(/C=N/Nc2cnc3ccccc3n2)c(Cl)c1  16.5%
14. Oc1ccc(/C=N/Nc2cnc3ccccc3n2)cc1Cl  16.2%
15. Cc1ccc(O)c(/C=N/Nc2cnc3ccccc3n2)c1  13.7%
16. Clc1ccccc1/C=N/Nc1cnc2ccccc2n1  12.1%
17. Fc1cccc(/C=N/Nc2cnc3ccccc3n2)c1  10.8%
18. Clc1ccc(/C=N/Nc2cnc3ccccc3n2)cc1  10.2%
19. Fc1ccccc1/C=N/Nc1cnc2ccccc2n1  7.01%
20. CCOc1cccc(/C=N/Nc2cnc3ccccc3n2)c1  1.29%
21. Clc1ccc(/C=N/Nc2cnc3ccccc3n2)cc1Cl  0.5%
22. COc1ccc(OC)c(/C=N/Nc2cnc3ccccc3n2)c1  0%
23. Clc1cccc(/C=N/Nc2cnc3ccccc3n2)c1  0%

The compounds below were run on SF-295 (assay: Cytotoxicity against human SF295 cells assessed as growth inhibition at 5 ug/ml by MTT assay). Conditions: read-out: GI.
Type: functional
Outline: as §1

In order of rising inhibition of growth at 5 µg/mL:
1. C(=N\Nc1cnc2ccccc2n1)/c1ccccc1  3.37%
2. CCOc1cccc(/C=N/Nc2cnc3ccccc3n2)c1  7.19%
3. Fc1cccc(/C=N/Nc2cnc3ccccc3n2)c1  8.36%
4. CCOc1ccc(/C=N/Nc2cnc3ccccc3n2)cc1  12.3%
5. Fc1ccccc1/C=N/Nc1cnc2ccccc2n1  12.8%
6. COc1ccc(/C=N/Nc2cnc3ccccc3n2)cc1OC  16.5%
7. Clc1ccc(/C=N/Nc2cnc3ccccc3n2)c(Cl)c1  28.5%
8. Clc1ccccc1/C=N/Nc1cnc2ccccc2n1  31.9%
9. COc1ccc(/C=N/Nc2cnc3ccccc3n2)c(Cl)c1O  32.4%
10. Clc1cccc(/C=N/Nc2cnc3ccccc3n2)c1  33.2%
11. O=[N+]([O-])c1cc(/C=N/Nc2cnc3ccccc3n2)ccc1Cl  36.8%
12. Clc1ccc(/C=N/Nc2cnc3ccccc3n2)cc1Cl  37.8%
13. Cc1ccc(O)c(/C=N/Nc2cnc3ccccc3n2)c1  38.4%
14. Clc1ccc(/C=N/Nc2cnc3ccccc3n2)cc1  44.5%
15. COc1ccc(OC)c(/C=N/Nc2cnc3ccccc3n2)c1  44.6%
16. COc1cccc(OC)c1/C=N/Nc1cnc2ccccc2n1  44.7%
17. Oc1ccc(/C=N/Nc2cnc3ccccc3n2)cc1Cl  46.6%
18. Clc1cccc(Cl)c1/C=N/Nc1cnc2ccccc2n1  52%
19. Cc1ccc(/C=N/Nc2cnc3ccccc3n2)c(O)c1  59.9%
20. COc1cc(/C=N/Nc2cnc3ccccc3n2)cc(OC)c1OC  60.1%
21. COc1ccc(/C=N/Nc2cnc3ccccc3n2)c(O)c1  66.4%
22. O=[N+]([O-])c1ccc(O)c(/C=N/Nc2cnc3ccccc3n2)c1  78.5%
23. Clc1cccc(/C=N/Nc2cnc3ccccc3n2)c1Cl  84.3%

Each compound was assayed on SF-295 (assay: Cytotoxicity against human SF295 cells assessed as growth inhibition by MTT assay). Conditions: not given.
Type: functional, cell-based
Outline: as §2

In order of falling IC50:
1. COc1ccc(/C=N/Nc2cnc3ccccc3n2)c(O)c1  15.7 µM
2. Clc1cccc(/C=N/Nc2cnc3ccccc3n2)c1Cl  6.21 µM
3. O=[N+]([O-])c1ccc(O)c(/C=N/Nc2cnc3ccccc3n2)c1  2.11 µM

These compounds were tested on HL-60 (assay: Cytotoxicity against human HL60 cells assessed as growth inhibition by MTT assay). Conditions: not given.
Type: functional, cell-based
Outline: as §2

In order of falling IC50:
1. Clc1cccc(/C=N/Nc2cnc3ccccc3n2)c1Cl  10.8 µM
2. COc1ccc(/C=N/Nc2cnc3ccccc3n2)c(O)c1  4.19 µM
3. O=[N+]([O-])c1ccc(O)c(/C=N/Nc2cnc3ccccc3n2)c1  1.75 µM

— ChEMBL document CHEMBL3112521, “Design, synthesis and biological evaluation of (E)-2-(2-arylhydrazinyl)quinoxalines, a promising and potent new class of anticancer agents” (Bioorg Med Chem Lett, 2014)
